Active and inactive are the calls of the source. The calls are words filed in the database; no cut-off is given here.

Results on five molecules are retold here after ChEMBL document CHEMBL4732272, “Remodelin Is a Cryptic Assay Interference Chemotype That Does Not Inhibit NAT10-Dependent Cytidine Acetylation” (ACS Med Chem Lett, 2021).

The nature of data set [1]: Stability of the compound in DMSO-d6 solution assessed as discoloration to dark brown colour in presence of light. The format is physicochemical. The method in brief:
(§1)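 Remodelin solutions followed over time: in aqueous buffer kept from light for 7 days; in DMSO monitored for darkening colour and new aromatic NMR resonances.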

The test system of data set [2] is K562. Put plainly: Covalent protein binding in human K562 cells by rhodamine azide based fluorescence analysis. It counts as functional, cell-based. The following applies: dose 10-100 µM. The method in brief: (§2)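 K562 cancer cell lysates incubated with clickable probes across a dose range (down to 10 μM), then click-labelled with rhodamine azide to visualise proteome labelling; competition run with remodelin added.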

Data set [3] relates to K562. Put plainly: Covalent protein binding in human K562 cells at 10 to 100 uM in presence of remodelin by rhodamine azide based fluorescence analysis. It counts as functional, cell-based. The conditions noted are these: dose 10-100 µM. The method in brief: as §2
In data set [4] the target is T1, RNA cytidine acetyltransferase (Homo sapiens) (UniProt Q9H0A0).
T1 sequence (whole entry): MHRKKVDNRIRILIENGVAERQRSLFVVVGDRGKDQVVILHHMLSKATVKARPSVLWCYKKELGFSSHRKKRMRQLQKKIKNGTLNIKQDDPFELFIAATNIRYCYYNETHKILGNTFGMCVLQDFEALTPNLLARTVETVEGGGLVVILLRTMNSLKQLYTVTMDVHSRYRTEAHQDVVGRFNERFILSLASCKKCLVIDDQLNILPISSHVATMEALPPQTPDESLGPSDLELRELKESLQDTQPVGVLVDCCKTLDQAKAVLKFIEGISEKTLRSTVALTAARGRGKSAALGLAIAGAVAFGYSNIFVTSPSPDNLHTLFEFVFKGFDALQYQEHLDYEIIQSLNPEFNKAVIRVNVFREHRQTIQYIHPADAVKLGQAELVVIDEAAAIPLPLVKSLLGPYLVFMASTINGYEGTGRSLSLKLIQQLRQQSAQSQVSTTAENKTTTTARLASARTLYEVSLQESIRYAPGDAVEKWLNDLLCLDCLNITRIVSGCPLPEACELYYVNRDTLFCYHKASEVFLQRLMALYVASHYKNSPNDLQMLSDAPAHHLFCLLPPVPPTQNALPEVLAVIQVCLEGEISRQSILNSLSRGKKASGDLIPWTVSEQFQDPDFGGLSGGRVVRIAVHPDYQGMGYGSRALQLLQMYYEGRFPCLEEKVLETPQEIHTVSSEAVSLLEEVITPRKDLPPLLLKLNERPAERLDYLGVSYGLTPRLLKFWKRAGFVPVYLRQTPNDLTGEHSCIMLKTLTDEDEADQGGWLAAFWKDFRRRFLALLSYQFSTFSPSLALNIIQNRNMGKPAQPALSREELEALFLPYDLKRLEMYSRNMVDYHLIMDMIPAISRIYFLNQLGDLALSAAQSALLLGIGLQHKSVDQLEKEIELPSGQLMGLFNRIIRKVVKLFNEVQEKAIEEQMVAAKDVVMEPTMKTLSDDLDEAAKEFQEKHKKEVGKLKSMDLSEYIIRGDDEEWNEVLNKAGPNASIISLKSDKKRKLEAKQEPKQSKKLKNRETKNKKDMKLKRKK
Kind of data set: Stabilization of full length recombinant NAT10 (unknown origin) by DSLS based analysis. In a few lines:
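Full-length recombinant NAT10 thermal stability measured by differential static light scattering with ATP, acetyl-CoA or remodelin added.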

Data set [5] deals with T1, RNA cytidine acetyltransferase (Homo sapiens). Kind of data set: Binding affinity to recombinant NAT10 acetyltransferase domain (494 to 753 residues) (unknown origin) by isothermal titration calorimetry. In a few lines: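 Recombinant NAT10 acetyltransferase domain (residues 494–753) titrated with acetyl-CoA or remodelin by isothermal titration calorimetry.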
A short description of data set [6]: Aggregation property of peptides assessed as colloidal aggregate formation at 25 uM by dynamic light scattering analysis. The format is physicochemical.
For a further data set, the target named is Tubulin (Homo sapiens) (UniProt P68371+Q9H4B7+P0DPH7+P68366+Q13509+Q71U36+P04350+Q3ZCM7+P07437+P68363+Q9BQE3+Q6PEY2+Q13885+Q9BVA1+Q9BUF5). Put plainly: Induction of tubulin acetylation in human HEK293T cells at 10 to 50 uM measured after 48 hrs by western blot analysis. The format is cell-based. The conditions noted are these: dose 10-50 µM. Background: In western blotting, separated proteins are transferred to a membrane and probed.

Data set [7] in a line: Aggregation property of the compound assessed as detergent sensitive inhibition of beta-lactamase AmpC at 33 to 100 uM. The conditions noted are these: dose 33-100 µM. It counts as physicochemical.
Data set [8] can be described thus: Thiol-reactivity using La antigen containing reactive cysteine C232 and C245 in presence of DTT by ALARM NMR analysis. The format is ADME.
Data set [9] concerns the target T1, RNA cytidine acetyltransferase (Homo sapiens). Put plainly: Inhibition of NAT10-catalyzed RNA cytidine acetylation in human HeLa cells assessed as decrease in ac4C at helix 45 of 18S rRNA at 50 uM after 48 hrs by nucleotide resolution sequencing analysis. The format is cell-based. The method in brief: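 Helix 45 of 18S rRNA (C1842) read by nucleotide-resolution ac4C sequencing after 50 μM remodelin for 48 h; C→T change at the site scored as ac4C present, no mutation as loss; NAT10 KD as comparator.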

Data set [10] in a line: Redox activity of the compound assessed as H2O2 production at 250 uM in presence of DTT by horseradish peroxidase-phenol red counter screen based assay. It counts as physicochemical. Background: A counterscreen serves to expose hits that act by an unwanted route or on another target.
Data set [11] is described as follows: Redox activity of the compound assessed as H2O2 producion at 250 uM by horseradish peroxidase-phenol red counter screen based assay. It counts as physicochemical.
Data set [12] is described as follows: Stability of the compound in DMSO-d6 solution assessed as drug degradation measured after 24 hrs by NMR analysis. The format is physicochemical.
The nature of data set [13]: Stability of the light-protected compound in aqueous buffer measured for 7 days. The format is physicochemical. The conditions noted are these: 168 h, time 7 day. In a few lines: as §1
Data set [14] deals with T1, RNA cytidine acetyltransferase (Homo sapiens). Put plainly: Inhibition of NAT10-catalyzed RNA cytidine acetylation in human HeLa cells assessed as decrease in ac4C level at 10 to 50 uM after 48 hrs by LC-MS assay. It counts as cell-based. The following applies: dose 10-50 µM. In a few lines:
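Wild-type cells treated with remodelin for 48 h; RNA ac4C levels quantified by LC-MS, with CRISPR-Cas9 NAT10 disruption as comparator.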

Data set [15] has the same target. Kind of data set: Inhibition of NAT10-catalyzed RNA cytidine acetylation in human HeLa cells assessed as decrease in ac4C level at 50 uM after 48 hrs by Northern blot assay. It counts as cell-based. In a few lines: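 Following 48 h remodelin treatment, RNA probed by dot blot or Northern blot with an anti-ac4C antibody.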
Data set [16] is described as follows: Thiol reactivity with CoA at 1 to 50 uM measured after 30 mins by DACM thiol consumption assay. It counts as ADME. The following applies: 0.5 h, dose 1-50 µM.
In data set [17] the target is T1, RNA cytidine acetyltransferase (Homo sapiens). Kind of data set: Inhibition of NAT10-catalyzed RNA cytidine acetylation in human HeLa cells assessed as decrease in ac4C at helix 45 of 18S rRNA at 50 uM after 4 days by UV-HPLC analysis. It counts as cell-based. The following applies: time 4.0 day. The method in brief:
(§3)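 Helix 34 and helix 45 ac4C of 18S rRNA analysed […] by UV-HPLC after cells were treated with remodelin at 50 μM for 4 d; NAT10 KD cells served as comparator.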

Data set [18] has the same target. Kind of data set: Inhibition of NAT10-catalyzed RNA cytidine acetylation in human HeLa cells assessed as decrease in ac4C at helix 34 of 18S rRNA at 50 uM after 4 days by UV-HPLC analysis. It counts as cell-based. The conditions noted are these: time 4.0 day. In a few lines:
as §3

Data set [19] shares this target. Kind of data set: Inhibition of NAT10-catalyzed RNA cytidine acetylation in human HeLa cells assessed as decrease in ac4C level at 10 to 50 uM after 24 to 48 hrs by dot blot assay. It counts as cell-based. The following applies: dose 10-50 µM, time 24-48 hrs.

For `C#CCNC(=O)c1ccc(-c2csc(NN=C3CCCC3)n2)cc1`, the Stabilty entry in data set [1] is “Unstable”. The Activity result in the data set with K562 [2] is “Dose-dependent effect”. Further, the result in the data set with K562 [3] was inactive.
As to `CC(=O)SCCNC(=O)CCNC(=O)[C@H](O)C(C)(C)COP(=O)(O)OP(=O)(O)OC[C@H]1O[C@@H](n2cnc3c(N)ncnc32)[C@H](O)[C@@H]1OP(=O)(O)O`, the outcome in [4] and in [5] was Active.
Consider `C#CCN(N=C1CCCC1)c1nc(-c2ccc(Cl)cc2)cs1`, for which the Activity result in the data set with K562 [2] was “Dose-dependent effect”.
On to `N#Cc1ccc(-c2csc(NN=C3CCCC3)n2)cc1`, for which the Activity entry in data set [6] is “Active”; in data set [7] it was “Not Active”; in [8], “Active”; in data set [10], “Not Active”; in data set [11] it was “Not Active”; in [16], “Not Active”. Further, the result (in [4]; at Tubulin (Homo sapiens); in data set [5]) was inactive. Besides, the Stabilty entry is on record as “Unstable” in data set [1], “Unstable” in data set [12] and “Stable” in data set [13]. The inhibition entry in data set [9], in data set [14], in [15], in [17], in data set [18] and in data set [19] was “inactive” throughout.
With `Nc1ncnc2c1ncn2[C@@H]1O[C@H](COP(=O)(O)OP(=O)(O)OP(=O)(O)O)[C@@H](O)[C@H]1O`, in data set [4], the result was Active.
